What was measured:
CYP2C9 = CYP2C9 (Homo sapiens, UniProt P11712); assay: (§1) Inhibition of CYP2C9 in human liver microsomes at 10 uM using diclofenac substrate preincubated for 5 mins before NADPH addition and measured after 20 mins post NADPH addition; format: ADME; details: liver microsomes, probe diclofenac
Summary of the method: (§2)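 Human liver microsomes 0.2 mg/mL, 1 mmol NADPH, 100 mmol phosphate pH 7.4, probe cocktail (10 μM midazolam, 100 μM testosterone, 10 μM dextromethorphan, 20 μM diclofenac, 100 μM phenacetin, 100 μM mephenytoin), test compound 10 μM or PBS; organic solvent <1%. 5 min preincubation at 37 °C, NADPH-generating system start, 20 min reaction; inhibition from metabolite formation relative to PBS.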

Cytochrome P450 2C9 [1] = molecular target: T1, Cytochrome P450 2C9 (Homo sapiens, UniProt P11712); assay: Time dependent inhibition of CYP2C9 in human liver microsomes at 10 uM using diclofenac substrate preincubated for 5 mins before NADPH addition and measured after 20 mins post NADPH addition; format: ADME
T1 sequence (P11712 whole entry): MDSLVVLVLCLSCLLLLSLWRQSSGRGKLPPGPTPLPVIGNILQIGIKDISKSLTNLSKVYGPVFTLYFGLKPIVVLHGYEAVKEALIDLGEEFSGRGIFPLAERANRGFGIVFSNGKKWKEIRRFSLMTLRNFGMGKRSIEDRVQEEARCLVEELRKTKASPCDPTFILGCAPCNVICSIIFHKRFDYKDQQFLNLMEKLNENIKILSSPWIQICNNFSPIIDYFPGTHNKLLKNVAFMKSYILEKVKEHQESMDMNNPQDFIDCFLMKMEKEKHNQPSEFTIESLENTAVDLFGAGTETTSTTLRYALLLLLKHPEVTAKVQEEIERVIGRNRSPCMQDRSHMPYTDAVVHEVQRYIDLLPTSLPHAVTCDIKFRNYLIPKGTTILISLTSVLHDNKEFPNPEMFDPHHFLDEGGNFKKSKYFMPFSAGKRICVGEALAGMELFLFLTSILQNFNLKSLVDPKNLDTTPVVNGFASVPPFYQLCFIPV

HT-29 = assay: Growth inhibition of human HT-29 cells after 72 hrs by SRB assay; format: functional, cell-based; details: HT-29, 72 h
Summary of the method: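 HT-29 cells are grown in McCoy's 5A with 10% FBS at 37 °C, 5% CO2. DMSO stocks (0.01 mol/L) are diluted in normal saline just before use. Cells are treated in triplicate with gradient concentrations for 72 h at 37 °C.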

CYP3A4 [2] = molecular target: T2, CYP3A4 (Homo sapiens, UniProt P08684); assay: Inhibition of CYP3A4 in human liver microsomes at 10 uM using midazolam substrate preincubated for 5 mins before NADPH addition and measured after 20 mins post NADPH addition; format: ADME; details: probe midazolam; summary of the method: as §2
T2 sequence (P08684 whole entry): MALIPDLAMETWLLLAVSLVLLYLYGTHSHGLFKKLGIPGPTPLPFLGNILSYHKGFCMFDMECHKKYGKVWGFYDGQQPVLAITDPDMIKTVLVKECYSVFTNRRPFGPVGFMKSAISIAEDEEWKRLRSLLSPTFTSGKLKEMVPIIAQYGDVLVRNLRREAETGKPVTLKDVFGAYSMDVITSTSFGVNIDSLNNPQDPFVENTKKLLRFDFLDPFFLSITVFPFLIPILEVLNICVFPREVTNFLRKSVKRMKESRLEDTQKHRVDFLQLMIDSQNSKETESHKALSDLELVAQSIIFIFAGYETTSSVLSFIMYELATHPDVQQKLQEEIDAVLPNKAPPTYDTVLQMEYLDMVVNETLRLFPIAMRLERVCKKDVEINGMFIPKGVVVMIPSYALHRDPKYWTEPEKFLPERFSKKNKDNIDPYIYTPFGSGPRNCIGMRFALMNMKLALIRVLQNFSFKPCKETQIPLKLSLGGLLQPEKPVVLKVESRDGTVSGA

Cytochrome P450 2C19 = Cytochrome P450 2C19 (Homo sapiens, UniProt P33261); assay: Time dependent inhibition of CYP2C19 in human liver microsomes at 10 uM using mephenytoin substrate preincubated for 5 mins before NADPH addition and measured after 20 mins post NADPH addition; format: ADME
Cytochrome P450 2C19, sequence (P33261 whole entry): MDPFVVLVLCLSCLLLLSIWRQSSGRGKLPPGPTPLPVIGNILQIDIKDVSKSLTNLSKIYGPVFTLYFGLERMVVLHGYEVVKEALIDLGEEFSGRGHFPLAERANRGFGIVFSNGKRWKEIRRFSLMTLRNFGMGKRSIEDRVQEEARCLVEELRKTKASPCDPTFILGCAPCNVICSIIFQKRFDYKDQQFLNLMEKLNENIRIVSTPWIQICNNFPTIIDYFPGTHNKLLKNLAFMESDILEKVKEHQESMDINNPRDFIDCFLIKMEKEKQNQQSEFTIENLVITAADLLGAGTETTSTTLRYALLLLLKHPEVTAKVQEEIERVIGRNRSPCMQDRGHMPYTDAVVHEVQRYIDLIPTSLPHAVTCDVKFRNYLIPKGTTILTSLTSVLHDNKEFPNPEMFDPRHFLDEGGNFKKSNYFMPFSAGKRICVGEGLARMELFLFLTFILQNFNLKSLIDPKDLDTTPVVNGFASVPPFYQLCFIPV

CYP2C19 = CYP2C19 (Homo sapiens, UniProt P33261); assay: Inhibition of CYP2C19 in human liver microsomes at 10 uM using mephenytoin substrate preincubated for 5 mins before NADPH addition and measured after 20 mins post NADPH addition; format: ADME; details: probe mephenytoin; summary of the method: as §2
CYP2C19, sequence (P33261 whole entry): as above

[3] = Stability in human liver microsomes assessed as clearance at 1 uM pre-incubated for 5 mins followed by NADPH addition and measured after 5 to 30 mins post NADPH addition by LC/MS/MS method; format: ADME; details: read-out: CLH
Summary of the method: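 Human liver microsomes (0.5 mg/mL) preincubated with 1 µM compound for 5 min at 37 °C in 0.1 M phosphate pH 7.4 with 1 mmol EDTA and 5 mmol MgCl2. Started with 1 mmol NADPH; sampled at 0, 5, 10 and 30 min. Quenched with equal volume of cold acetonitrile, vortexed, and centrifuged at 10,000 × g.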

CYP1A2 = molecular target: T3, CYP1A2 (Homo sapiens, UniProt P05177); assay: Inhibition of CYP1A2 in human liver microsomes at 10 uM using phenacetin substrate preincubated for 5 mins before NADPH addition and measured after 20 mins post NADPH addition; format: ADME; details: probe phenacetin; summary of the method: as §2
T3 sequence (P05177 whole entry): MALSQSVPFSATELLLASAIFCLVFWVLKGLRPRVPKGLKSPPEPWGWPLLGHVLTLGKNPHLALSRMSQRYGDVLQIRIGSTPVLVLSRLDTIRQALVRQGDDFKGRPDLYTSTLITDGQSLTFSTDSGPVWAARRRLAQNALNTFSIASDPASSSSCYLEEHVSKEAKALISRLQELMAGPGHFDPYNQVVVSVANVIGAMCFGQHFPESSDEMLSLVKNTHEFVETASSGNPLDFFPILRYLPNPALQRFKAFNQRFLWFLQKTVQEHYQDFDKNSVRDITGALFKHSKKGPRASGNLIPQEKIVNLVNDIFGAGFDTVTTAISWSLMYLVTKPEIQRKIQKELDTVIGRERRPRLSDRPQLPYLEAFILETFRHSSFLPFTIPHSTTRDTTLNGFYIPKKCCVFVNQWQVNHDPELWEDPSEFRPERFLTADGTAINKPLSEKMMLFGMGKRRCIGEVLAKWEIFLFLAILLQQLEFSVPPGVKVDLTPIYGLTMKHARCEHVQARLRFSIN

CYP2D6 = CYP2D6 (Homo sapiens, UniProt P10635); assay: Inhibition of CYP2D6 in human liver microsomes at 10 uM using dextromethorphan substrate preincubated for 5 mins before NADPH addition and measured after 20 mins post NADPH addition; format: ADME; details: liver microsomes, probe dextromethorphan; summary of the method: as §2
CYP2D6, sequence (P10635 whole entry, the tested form may be a part): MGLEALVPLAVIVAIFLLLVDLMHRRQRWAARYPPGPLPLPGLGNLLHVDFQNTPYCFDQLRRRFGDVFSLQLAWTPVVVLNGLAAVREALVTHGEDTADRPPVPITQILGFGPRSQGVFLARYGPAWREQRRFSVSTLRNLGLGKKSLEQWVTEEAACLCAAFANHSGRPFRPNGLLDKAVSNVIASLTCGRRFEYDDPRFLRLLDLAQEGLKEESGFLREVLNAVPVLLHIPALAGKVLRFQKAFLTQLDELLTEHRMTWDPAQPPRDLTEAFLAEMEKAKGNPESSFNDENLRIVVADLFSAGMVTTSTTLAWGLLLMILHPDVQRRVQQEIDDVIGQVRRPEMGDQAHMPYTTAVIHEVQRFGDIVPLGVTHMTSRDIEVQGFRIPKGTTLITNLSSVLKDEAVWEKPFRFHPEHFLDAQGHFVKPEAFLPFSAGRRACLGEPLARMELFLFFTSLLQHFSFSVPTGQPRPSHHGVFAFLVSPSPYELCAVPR

[4] = molecular target: T4, ATPase family AAA domain-containing protein 2 (Homo sapiens) (UniProt Q6PL18); assay: Binding affinity to ATAD2 (unknown origin) assessed as increase in protein melting temperature at 50 umol by real-time PCR system based thermal shift assay
T4 sequence (whole entry): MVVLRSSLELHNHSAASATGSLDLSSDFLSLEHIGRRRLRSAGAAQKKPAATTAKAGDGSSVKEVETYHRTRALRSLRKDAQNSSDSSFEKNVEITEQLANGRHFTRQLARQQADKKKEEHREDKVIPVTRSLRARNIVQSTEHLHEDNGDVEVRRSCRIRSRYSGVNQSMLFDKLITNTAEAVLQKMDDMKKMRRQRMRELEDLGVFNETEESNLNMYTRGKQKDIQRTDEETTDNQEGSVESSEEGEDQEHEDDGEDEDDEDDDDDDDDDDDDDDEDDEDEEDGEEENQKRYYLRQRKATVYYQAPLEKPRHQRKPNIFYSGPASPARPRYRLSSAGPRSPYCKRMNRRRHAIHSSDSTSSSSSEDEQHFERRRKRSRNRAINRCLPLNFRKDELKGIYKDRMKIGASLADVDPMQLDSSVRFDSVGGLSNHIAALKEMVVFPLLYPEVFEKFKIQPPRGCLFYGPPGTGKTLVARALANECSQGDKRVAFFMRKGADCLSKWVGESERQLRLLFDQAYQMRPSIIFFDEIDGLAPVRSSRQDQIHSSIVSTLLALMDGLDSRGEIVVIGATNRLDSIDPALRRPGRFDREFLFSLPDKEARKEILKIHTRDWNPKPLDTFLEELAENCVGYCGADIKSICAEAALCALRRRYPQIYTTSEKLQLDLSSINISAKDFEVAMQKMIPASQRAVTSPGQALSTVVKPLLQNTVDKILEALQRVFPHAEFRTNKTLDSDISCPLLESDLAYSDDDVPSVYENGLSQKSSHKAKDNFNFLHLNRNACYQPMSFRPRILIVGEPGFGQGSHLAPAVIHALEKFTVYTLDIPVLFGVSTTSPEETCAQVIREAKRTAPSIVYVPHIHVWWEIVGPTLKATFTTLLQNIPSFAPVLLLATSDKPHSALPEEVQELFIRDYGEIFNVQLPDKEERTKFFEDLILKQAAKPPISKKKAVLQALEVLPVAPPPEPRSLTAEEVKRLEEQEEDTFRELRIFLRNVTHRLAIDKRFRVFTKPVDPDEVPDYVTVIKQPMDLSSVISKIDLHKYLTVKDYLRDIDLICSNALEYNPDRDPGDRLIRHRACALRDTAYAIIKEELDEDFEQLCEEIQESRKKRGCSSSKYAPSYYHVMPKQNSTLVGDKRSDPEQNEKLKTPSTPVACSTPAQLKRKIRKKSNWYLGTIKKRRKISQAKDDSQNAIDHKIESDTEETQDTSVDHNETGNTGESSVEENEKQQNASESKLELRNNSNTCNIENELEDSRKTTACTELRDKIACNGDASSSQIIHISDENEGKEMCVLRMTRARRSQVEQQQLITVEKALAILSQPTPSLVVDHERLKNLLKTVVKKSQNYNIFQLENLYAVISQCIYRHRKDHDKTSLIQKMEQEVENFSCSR
Summary of the method: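 Bromodomain proteins in 10 mmol HEPES pH 7.5, 500 mmol NaCl at 75 μg/mL final; compound at 50 µmol final; SYPRO Orange probe at 1:1000. Four replicates per protein mixture. Melt curve read on a real-time PCR instrument, heating 25 °C to 99 °C at 1 °C/min under continuous fluorescence reading; binding taken as the rise in protein melting temperature.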

CYP3A4 [5] = molecular target: T2, CYP3A4; assay: Inhibition of CYP3A4 in human liver microsomes at 10 uM preincubated for 5 mins before NADPH addition and measured after 20 mins post NADPH addition; format: ADME
[6] = Growth inhibition of human MM1S cells after 72 hrs by CellTiter-Glo luminescent cell viability assay; details: MM1.S
MV4-11 = assay: Growth inhibition of human MV4-11 cells after 72 hrs by CellTiter-Glo luminescent cell viability assay; details: MV4-11, 72 h
Cytochrome P450 3A4 = Cytochrome P450 3A4 (Homo sapiens, UniProt P08684); assay: Time dependent inhibition of CYP3A4 in human liver microsomes at 10 uM using midazolam substrate preincubated for 5 mins before NADPH addition and measured after 20 mins post NADPH addition; format: ADME
Cytochrome P450 3A4, sequence (P08684 whole entry): as the sequence (P08684 whole entry) above

Cytochrome P450 2D6 = Cytochrome P450 2D6 (Homo sapiens, UniProt P10635); assay: Time dependent inhibition of CYP2D6 in human liver microsomes at 10 uM using dextromethorphan substrate preincubated for 5 mins before NADPH addition and measured after 20 mins post NADPH addition; format: ADME
Cytochrome P450 2D6, sequence (P10635 whole entry): as the sequence (P10635 whole entry, the tested form may be a part) above

Cytochrome P450 1A2 = molecular target: T5, Cytochrome P450 1A2 (Homo sapiens, UniProt P05177); assay: Time dependent inhibition of CYP1A2 in human liver microsomes at 10 uM using phenacetin substrate preincubated for 5 mins before NADPH addition and measured after 20 mins post NADPH addition; format: ADME
T5 sequence (P05177 whole entry): T3 sequence (P05177 whole entry)

[7] = molecular target: Bromodomain-containing protein 4 (Homo sapiens, UniProt O60885); assay: Inhibition of BRD4(1) (unknown origin) incubated for 4 hrs by (+)-JQ1 fluorescent ligand based fluorescence anisotrophy
Cytochrome P450 2C9 [8] = molecular target: T1, Cytochrome P450 2C9; assay: as §1; format: ADME; details: microsomes, 20 min, 10 µM; summary of the method: as §2

CYP2C9, sequence (P11712 whole entry): as the sequence (P11712 whole entry) above

| Structure (SMILES) | inhibition at 20 min, 10 µM (CYP2C9) [%] | TDI (Cytochrome P450 2C9 [1]) | IC50 (HT-29) [nM] | inhibition at 20 min, 10 µM (CYP3A4 [2]) [%] | TDI (Cytochrome P450 2C19) | inhibition at 20 min, 10 µM (CYP2C19) [%] | microsomal CLint at 1 µM [3] [µL/min/mg] | inhibition at 20 min, 10 µM (CYP1A2) [%] | inhibition at 20 min, 10 µM (CYP2D6) [%] | ΔTm [4] [°C] | inhibition at 20 min, 10 µM (CYP3A4 [5]) [%] | IC50 [6] [nM] | IC50 (MV4-11) [nM] | TDI (Cytochrome P450 3A4) | TDI (Cytochrome P450 2D6) | TDI (Cytochrome P450 1A2) | IC50 [7] [nM] | inhibition (INH) (Cytochrome P450 2C9 [8]) |
| --- | --- | --- | --- | --- | --- | --- | --- | --- | --- | --- | --- | --- | --- | --- | --- | --- | --- | --- |
| Cc1sc2c(c1C)C(c1ccc(Cl)cc1)=N[C@@H](CC(=O)OC(C)(C)C)c1nnc(C)n1-2 | 18 | Active | 104 | 30 | Active | 18 | 78 | 2 | 2 | 1.04 | 28 | 109 | 23 |  |  |  |  |  |
| COc1cc2c(cc1-c1c(C)noc1C)ncc1[nH]c(=O)n([C@H](C)c3ccccn3)c12 | 33 | Not Active | 945 | 21 | Not Active | 19 |  | 18 | 18 |  | 22 | 299 | 119 | Not Active | Not Active | Not Active |  |  |
| O=C(Nc1cc(-c2csc(=O)[nH]2)cc(S(=O)(=O)NC2CCCC2)c1)c1cccs1 | 57 | Not Active | 25200 | 17 | Not Active | 46 | 64 | 45 | 44 |  | 34 | 3300 | 272 | Not Active | Not Active | Not Active | 110 |  |
| CNc1cc(-c2csc(=O)[nH]2)cc(S(=O)(=O)NC2CCCC2)c1C |  | Not Active | 850 | 41 | Not Active | 17 | 174 | 37 | 36 |  | 47 | 505 | 198 | Not Active | Not Active | Not Active | 250 | Not Active |
